Values after ≈ are worked out from the molar mass of the structure shown. Active and inactive are the calls of the source.

Experiment [1] concerns Staphylococcus aureus. The experiment is described as follows: Induction of mecA/16S rRNA ratio in methicillin-resistant Staphylococcus aureus ATCC 33591 at 0.5 times MIC at pH 7.4 after 5 hrs. It is filed as functional.
In experiment [2] the test system is Staphylococcus aureus. In words: Induction of mecA/16S rRNA ratio in methicillin-resistant Staphylococcus aureus ATCC 33591 at 0.5 times MIC at pH 5.5 after 5 hrs. It is filed as functional.
The test system of experiment [3] is Staphylococcus aureus. The experiment is described as follows: Antimicrobial activity against methicillin-susceptible Staphylococcus aureus ATCC 25923 after phagocytosis by human THP1 macrophages assessed as reduction in bacterial count after 24 hrs. The format is functional, organism-based. Conditions: ATCC 25923, THP-1, 24 h. In a few lines:
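THP-1 human macrophage-like cells allowed to phagocytose S. aureus for 1 h, then exposed 24 h to a wide range of extracellular total-drug concentrations; controls given gentamicin at 0.5× MIC. Response is log10 CFU change from original inoculum; Hill equation fitted by nonlinear regression for EC50, Emax and static concentration; means of three independent determinations.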

For experiment [4], the system named is Staphylococcus aureus. In words: Antimicrobial activity against methicillin-susceptible Staphylococcus aureus ATCC 25923 after phagocytosis by human THP1 macrophages assessed as reduction in bacterial count at pH 5.5 after 24 hrs. The format is functional, organism-based. Conditions: ATCC 25923, THP-1, 24 h.
The subject of experiment [5] is Staphylococcus aureus. The experiment is described as follows: Antimicrobial activity against methicillin-susceptible Staphylococcus aureus ATCC 25923 after phagocytosis by human THP1 macrophages assessed as reduction in bacterial count at pH 7.4 after 24 hrs. It is filed as functional, organism-based. Conditions: ATCC 25923, THP-1, 24 h.
Experiment [6] relates to Staphylococcus aureus. In words: Antimicrobial activity against Staphylococcus aureus assessed as reduction in bacterial count at pH 5.5 after 24 hrs.
The test system of experiment [7] is Staphylococcus aureus. The experiment is described as follows: Antimicrobial activity against methicillin-resistant Staphylococcus aureus ATCC 33591 after phagocytosis by human THP1 macrophages assessed as reduction in bacterial count after 24 hrs. Conditions: ATCC 33591, THP-1, 24 h.
In experiment [8] the test system is Staphylococcus aureus. The experiment is described as follows: Reversal bacterial susceptibility against methicillin-resistant Staphylococcus aureus ATCC 33591 after phagocytosis by human THP1 macrophages assessed as bacterial count in presence of 10 mM ammonium chloride after 24 hrs. The format is functional, organism-based. In short, it runs like this:
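Infected THP-1 macrophages (MRSA ATCC 33591) given 10 mM ammonium chloride after phagocytosis together with meropenem 50 mg/liter or cloxacillin 8 mg/liter (total drug), incubated 24 h; controls with gentamicin 0.5× MIC; CFU counted; means of three independent determinations.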

The test system of experiment [9] is Staphylococcus aureus. In words: Antibacterial activity against methicillin-resistant Staphylococcus aureus 459 at pH 5.5. It is filed as functional. In a few lines:
(§1)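 MRSA clinical isolate 459 (penicillinase-negative, mecA-positive) grown in Mueller-Hinton broth with 2% NaCl; MIC determined in broth adjusted to pH 5.5 or 7.4, inoculum 10^6 CFU/ml of exponential-phase bacteria, 24-h incubation.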

In experiment [10] the test system is Staphylococcus aureus. The experiment is described as follows: Antibacterial activity against methicillin-resistant Staphylococcus aureus 459 at pH 7.4. The format is functional. In short, it runs like this: as §1
The test system of experiment [11] is Staphylococcus aureus. The experiment is described as follows: Antimicrobial activity against methicillin-resistant Staphylococcus aureus […] after phagocytosis by human THP1 macrophages assessed as reduction in bacterial count at pH 7.4 after 24 hrs. Conditions: THP-1, 24 h. The format is functional, organism-based.

Take `C[C@@H](O)[C@H]1C(=O)N2C(C(=O)O)=C(S[C@@H]3CN[C@H](C(=O)Nc4cccc(C(=O)O)c4)C3)[C@H](C)[C@H]12` [ERTAPENEM]: the Ratio is given as 0.79 in experiment [1] and 0.67 in experiment [2].

The EC50 is the concentration needed to bring the measured effect to its halfway point. As for `C[C@@H](O)[C@H]1C(=O)N2C(C(=O)O)=C(S[C@@H]3CN[C@H](C(=O)N(C)C)C3)[C@H](C)[C@H]12` [MEROPENEM], the EC50 in experiment [3] came to 0.14 µg/mL (≈ 0.365 µM); in [4], 0.2 µg/mL (≈ 0.522 µM); in experiment [5] it was 0.29 µg/mL (≈ 0.756 µM); in [6], 0.33 µg/mL (≈ 0.861 µM); in [7], 0.16 µg/mL (≈ 0.417 µM). In experiment [8], the result was inactive.

What is called MIC is the smallest concentration in the dilution series that meets the test's criterion for growth inhibition. High values mean weaker potency, low ones greater potency. For `Cc1onc(-c2ccccc2)c1C(=O)N[C@@H]1C(=O)N2[C@@H]1SC(C)(C)[C@@H]2C(=O)O` [OXACILLIN], the MIC in [9] turned out to be 0.03 µg/mL (≈ 0.0747 µM); in experiment [10], 1 µg/mL (≈ 2.49 µM).

As to `Cc1onc(-c2ccccc2Cl)c1C(=O)N[C@@H]1C(=O)N2[C@@H]1SC(C)(C)[C@@H]2C(=O)O` [CLOXACILLIN], the MIC in [9] was 0.03 µg/mL (≈ 0.0688 µM); in experiment [10], 0.125 µg/mL (≈ 0.287 µM). Further, the EC50 turned out to be 16.9 µg/mL (≈ 38.8 µM) in experiment [11]; 0.27 µg/mL (≈ 0.619 µM) in experiment [3]; 0.22 µg/mL (≈ 0.505 µM) in [4]; 0.35 µg/mL (≈ 0.803 µM) in [5]; 0.07 µg/mL (≈ 0.161 µM) in [6]; 0.23 µg/mL (≈ 0.528 µM) in experiment [7]. Besides, in [8], the result was inactive.

In the case of `CC1(C)S[C@@H]2[C@H](NC(=O)Cc3ccccc3)C(=O)N2[C@H]1C(=O)O` [PENICILLIN G], the results for the minimal inhibitory concentration (MIC) in [9] and in experiment [10] were 0.03 µg/mL (≈ 0.0897 µM) and 0.25 µg/mL (≈ 0.748 µM), respectively.

The values above are taken from ChEMBL document CHEMBL1144465, “Role of acidic pH in the susceptibility of intraphagocytic methicillin-resistant Staphylococcus aureus strains to meropenem and cloxacillin” (Antimicrob Agents Chemother, 2007).
